Results as given in ChEMBL document CHEMBL2385053, “Novel isoquinoline derivatives as antimicrobial agents” (2013).

Experiments:
[1] = test system: Phytophthora citrophthora; assay: Fungicidal activity against Phytophthora citrophthora CECT 2353 at 0.2 mg/disk after 72 hrs by paper disk-agar diffusion method; format: functional
Procedure, shortened: (§1)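 Fungi were grown on potato dextrose agar (PDA) for 7 days at 28 °C. Conidia were suspended to ~10⁶/mL in 0.05% Tween 80 in sterile water, and 1 mL was mixed into 15 mL PDA. Four 0.5 cm paper disks (0.2 mg/disk) were placed on the set agar. Controls were vehicle-only disks and benomyl at species-dependent doses. The inhibition zone was read in mm at 72 h as the mean ± SE of three independent experiments.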

Aspergillus parasiticus = assay: Fungicidal activity against Aspergillus parasiticus CECT 2681 at 0.2 mg/disk after 72 hrs by paper disk-agar diffusion method; format: functional; procedure, shortened: as §1
Escherichia coli [2] = assay: Bactericidal activity against Escherichia coli CECT 405 at 0.2 mg/disk after 24 hrs by paper disk-agar diffusion method; format: functional
Procedure, shortened: (§2)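 Each bacterial strain was taken from a 24-h culture on solid medium, reactivated in Nutrient Broth, and grown a further 24 h at 28 or 37 °C depending on the strain. 1 mL of suspension was mixed with 15 mL Plate Count Agar. Four 0.5 cm paper disks (0.2 mg/disk) were placed on the set agar. Controls were vehicle-only disks and tetracycline. Plates were incubated 24 h, dark, 28 or 37 °C. The inhibition zone was read in mm as the mean ± SE of three independent experiments.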

Enterococcus faecalis = assay: Bactericidal activity against Enterococcus faecalis CECT 481 at 0.2 mg/disk after 24 hrs by paper disk-agar diffusion method; format: functional; procedure, shortened: as §2
Salmonella typhi [3] = assay: Bactericidal activity against Salmonella typhi CECT 409 at 0.2 mg/disk after 24 hrs by paper disk-agar diffusion method; format: functional, Salmonella enterica subsp. enterica serovar Typhi
Procedure, shortened: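 Paper disk-agar diffusion, run in triplicate. 24-h culture reactivated in nutrient broth and grown a further 24 h at 28 or 37 °C by species. 1 mL suspension mixed into 15 mL plate count agar. Four 0.5 cm disks placed per plate, incubated 24 h in the dark. Inhibition zone (mm) reported as mean ± SE of three independent experiments; vehicle disks as negative control.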

[4] = test system: Pectobacterium carotovorum; assay: Bactericidal activity against Erwinia carotovora CECT 225 at 0.2 mg/disk after 24 hrs by paper disk-agar diffusion method; format: functional; procedure, shortened: as §2
Bacillus cereus = assay: Bactericidal activity against Bacillus cereus CECT 148 at 0.2 mg/disk after 24 hrs by paper disk-agar diffusion method; format: functional; procedure, shortened: as §2
Staphylococcus aureus = assay: Bactericidal activity against Staphylococcus aureus CECT 86 at 0.2 mg/disk after 24 hrs by paper disk-agar diffusion method; format: functional; procedure, shortened: as §2
Escherichia coli [5] = assay: Bactericidal activity against Escherichia coli CECT 100 at 0.2 mg/disk after 24 hrs by paper disk-agar diffusion method; format: functional; procedure, shortened: as §2
Fusarium culmorum = assay: Fungicidal activity against Fusarium culmorum CCM 172 at 0.2 mg/disk after 72 hrs by paper disk-agar diffusion method; format: functional; procedure, shortened: as §1
Trichoderma viride = assay: Fungicidal activity against Trichoderma viride CECT 2423 at 0.2 mg/disk after 72 hrs by paper disk-agar diffusion method; format: functional; procedure, shortened: as §1
Geotrichum candidum = assay: Fungicidal activity against Geotrichum candidum CCM 245 at 0.2 mg/disk after 72 hrs by paper disk-agar diffusion method; format: functional; procedure, shortened: as §1
Salmonella typhi [6] = assay: Bactericidal activity against Salmonella typhi CECT 409 at 0.2 mg/disk after 24 hrs by paper disk-agar diffusion method relative to control; format: functional, Salmonella enterica subsp. enterica serovar Typhi
Escherichia coli [7] = assay: Bactericidal activity against Escherichia coli CECT 405 at 0.2 mg/disk after 24 hrs by paper disk-agar diffusion method relative to control; format: functional

SMILES	inhibition zone (IZ) [1] [mm]	inhibition zone (IZ) (Aspergillus parasiticus) [mm]	inhibition zone (IZ) (Escherichia coli [2]) [mm]	inhibition zone (IZ) (Enterococcus faecalis) [mm]	inhibition zone (IZ) (Salmonella typhi [3]) [mm]	inhibition zone (IZ) [4] [mm]	inhibition zone (IZ) (Bacillus cereus) [mm]	inhibition zone (IZ) (Staphylococcus aureus) [mm]	inhibition zone (IZ) (Escherichia coli [5]) [mm]	inhibition zone (IZ) (Fusarium culmorum) [mm]	inhibition zone (IZ) (Trichoderma viride) [mm]	inhibition zone (IZ) (Geotrichum candidum) [mm]	Activity (Salmonella typhi [6]) [%]	Activity (Escherichia coli [7]) [%]
COc1cc2c(cc1OC)C(CCCCCOC(=O)c1ccccc1)N(C)CC2 (configuration not stated)	0	0	9.83	9.83	9.67	12.17	10.83	10.67	11	7	7.25	6.75	–	–
COc1cc2c(cc1OC)C(CCCCCOC(=O)c1ccc(F)cc1)N(C)CC2 (configuration not stated)	0	0	13.67	13.67	14.83	13.5	13	13.67	14	8	7	7	61	–
COc1cc2c(cc1OC)C(CCCCCOC(=O)c1ccc(Cl)cc1)N(C)CC2 (configuration not stated)	10.33	0	11.5	11.67	–	12.67	13	12.67	13.67	6.67	9	12.33	–	–
COc1ccc(C(=O)OCCCCCC2c3cc(OC)c(OC)cc3CCN2C)cc1 (configuration not stated)	0	0	11.33	11.33	–	10.33	10.33	11.33	10.83	5.5	5.5	7.33	–	–
COc1cc2c(cc1OC)C(CCCCCOC(=O)CCc1ccccc1)N(C)CC2 (configuration not stated)	6.67	0	8.67	8.67	–	10.67	10.33	9.67	11.33	6.33	8	7.83	–	–
COc1cc2c(cc1OC)C(CCCCCOC(=O)CCc1ccc(Cl)cc1)N(C)CC2 (configuration not stated)	8.5	0	9.17	8.33	8.17	11	11	8.67	8.67	9.5	9	8.5	–	–
COc1ccc(CCC(=O)OCCCCCC2c3cc(OC)c(OC)cc3CCN2C)cc1 (configuration not stated)	0	0	7.33	7	8	11.33	8.5	7.83	7	6.5	6	5.75	–	–
COc1cc2c(cc1OC)C(CCCCCOC(=O)NCCc1ccccc1)N(C)CC2 (configuration not stated)	0	0	14	13.67	13.5	11	10.17	14	10.67	0	0	7.67	–	–
COc1cc2c(cc1OC)C(CCCCCOC(=O)NCCc1ccc(F)cc1)N(C)CC2 (configuration not stated)	0	0	16	15	14.83	11.67	11.33	15.33	11.33	0	0	7.67	61	62
COc1cc2c(cc1OC)C(CCCCCOC(=O)NCCc1ccc(Cl)cc1)N(C)CC2 (configuration not stated)	6.25	0	17.67	17	–	18.33	14.67	16.33	12.33	15	7	10	75	75
COc1ccc(CCNC(=O)OCCCCCC2c3cc(OC)c(OC)cc3CCN2C)cc1 (configuration not stated)	0	0	13.33	11	–	17	12	9	10.67	0	0	7	–	–
CCCCC1=[N+](C)CCc2cc(OC)c(OC)cc21	–	–	7	7	6.75	7	7	7	0	–	–	–	–	–
CCCCC1c2cc(OC)c(OC)cc2CCN1C (configuration not stated)	0	0	6	7	6.25	6	6	6	0	5.5	0	0	–	–
COC(=O)CCCCC1=[N+](C)CCc2cc(OC)c(OC)cc21	–	–	0	0	0	5.5	6.33	0	0	–	–	–	–	–
COC(=O)CCCCC1c2cc(OC)c(OC)cc2CCN1C (configuration not stated)	–	–	0	0	0	0	6.33	5.5	5.83	–	–	–	–	–
CN(C)[C@@H]1C(O)=C(C(N)=O)C(=O)[C@@]2(O)C(O)=C3C(=O)c4c(O)cccc4[C@@](C)(O)[C@H]3C[C@@H]12 [TETRACYCLINE]	–	–	25.67	31.17	24.33	34.67	23.33	27	25.67	–	–	–	–	–
